# Hits are enriched below; roughly 0.7% of the tested compounds scored in any of these assays.
# GSK3B inh: human GSK3beta kinase inhibition; GST-GSK3beta kinase, ADP-Glo luminescence, 60 min; hits give low values; AID 2097; activity score (negative = inhibition), % at 10 µM; P49841; 300,000 compounds, 0.038% hits;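 active means more than half of replicate wells score below -50%, meaning over 50% inhibition versus plate controls; inconclusive means some replicates but at most half score below -50%; inactive means no replicate scores below -50%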
#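 Test system: GST-fused GSK3beta enzyme, cell-free | Quantity: 1.6 ng GST-GSK3beta enzyme per well | Reagent: 25 µM ATP with peptide substrate | Schedule: 60 min enzyme reaction, room temperature | Signal: Luminescent ADP-Glo measurement of ADP formed | Read-out basis: Score relative to plate controls | Control set: DMSO and 20 µM GW8510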
# Rce1 inh: inhibitors of yeast Ras-converting enzyme; Q03530; yeast membranes, quenched prenylated peptide cleavage fluorescence; 290,000 compounds, 0.27% hits; calls only;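 active means fall in fluorescence gain of 50% or more versus controls, with final raw signal at or below 3038400; inconclusive means same 50% fall but final raw signal above 3038400; inactive means fall in fluorescence gain under 50%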
# Target sequence (Q03530 whole entry, looked up): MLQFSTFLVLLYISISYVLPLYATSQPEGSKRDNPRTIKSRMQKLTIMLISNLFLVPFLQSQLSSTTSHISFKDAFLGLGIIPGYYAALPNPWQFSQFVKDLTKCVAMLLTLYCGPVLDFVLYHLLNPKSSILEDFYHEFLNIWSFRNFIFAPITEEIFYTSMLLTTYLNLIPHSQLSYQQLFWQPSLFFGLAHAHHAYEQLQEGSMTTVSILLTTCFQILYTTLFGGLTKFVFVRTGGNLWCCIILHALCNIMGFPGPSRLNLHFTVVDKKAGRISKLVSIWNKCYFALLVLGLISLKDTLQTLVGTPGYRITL
# STK33 kinase inh: inhibitors of human STK33 kinase | inhibition, % at 10 µM | purified STK33, MBP phosphorylation, ADP-Glo luminescence | 320,000 compounds, 0.073% hits;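 active means inhibition at or above 25%, using the most active replicate where run in duplicate; inactive means inhibition below 25%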
# HSV augment: increases HSV replication in cells; maximum fold increase; 220,000 compounds, 0.005% hits; HSV replication augmentation in cells, fold increase; AID 1956; in the data active means maximum fold increase above about 1.5; inconclusive means no clear call, values can overlap the other calls; tested in PC3 cells
# GSK3A inh: inhibitors of human GSK-3 alpha kinase. P49840. ADP-Glo luminescence, 60 min. inhibition, % at 10 µM. 320,000 compounds, 0.1% hits. AID 2650;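 active means more than half of replicates show inhibition above 20%; inconclusive means some but at most half of replicates above 20% inhibition; inactive means no replicate shows inhibition above 20%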;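 further: GST-tagged GSK-3 alpha with peptide substrate and 25 µM ATP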
# Lipid droplet: modulators of hepatic lipid droplet formation; AML12 mouse hepatocytes, oleate lipid droplets, BODIPY imaging; inhibition, % at 6.5 µM; 240,000 compounds, 0.4% hits; AID 1656;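 active means lipid droplet intensity inhibited by at least 50%, with more than 500 cells counted; inconclusive means wells with under 300 cells, treated as cytotoxic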
#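 Assay system: AML12 hepatocytes (mouse); Probe or stimulus: oleic acid at 100 µM to induce lipid droplet formation; Dosing: compound at 6.5 µM only; Schedule: compound with oleate, overnight; Detection: fluorescence imaging, 20x objective, two fields per well; Measure: % inhibition of lipid droplet signal.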
# Numbers stand for hits; – = inactive; ? = inconclusive; · = no result given; + = active, no number.
SMILES,GSK3B inh,Rce1 inh,STK33 kinase inh,HSV augment,GSK3A inh,Lipid droplet
Cc1ccccc1/C=N/Nc1ncnc2nc[nH]c12,–,·,–,–,54.1,–
Cc1nn(CCC(=O)O)c2nc(-c3cccnc3)cc(C(F)(F)F)c12,–,+,–,–,–,·
O=C(CCCn1c(=O)[nH]c2ccc(Br)cc2c1=O)NCc1ccc(Cl)cc1,–,+,–,–,–,–
CCOC(=O)c1ccc(NC(=O)NCCc2cnc[nH]2)cc1,–,–,–,·,–,–
CCOc1ccccc1/C=C(/NC(=O)c1ccccc1)C(=O)NCC(=O)O,–,–,–,–,–,52
C=CCNc1nc(C(=O)OCC(=O)N(Cc2ccccc2)C(C)C)cs1,·,·,–,·,–,·
CC(=O)C1=C(C)Nc2ncnn2C1c1ccc(Br)cc1 (stereo unspecified),–,–,–,·,–,·
CCS(=O)(=O)Nc1c(C(=O)O)[nH]c2ccccc12,–,+,–,–,–,·
Cc1c(C)n2c(SCC(=O)N3CC(C)OC(C)C3)nnc2[nH]c1=O (stereo unspecified),–,–,–,·,–,·
COc1cc(C2Nc3ccc4ncccc4c3C3=C2C(=O)CCC3)ccc1O (stereo unspecified),–,–,–,–,–,·
Cc1nn(C)cc1/C=C/C(=O)c1ccc(O)cc1,–,–,31.3,–,–,–
CC(C)CC(NC(=O)/C(=C/c1ccco1)NC(=O)c1ccc(Br)o1)C(=O)O (stereo unspecified),–,–,–,·,–,·
CCCC1=Nc2cc(C(=O)N3CCC(C(=O)OCC)CC3)ccc2Sc2ccccc21,–,–,–,·,–,–
CCN(CC)CCCNC(=O)CCc1c(C)n(CC)c2cc(-c3ccccc3OC)nn2c1=O,–,+,–,·,–,–
Cc1c(CN(C)C)c2c(n1C)C(=O)c1ccc(Br)cc1-2,–,–,–,–,55,·
CCCCOc1ccc(NC(=O)CN2CCN(CC)CC2)cc1,–,–,–,·,–,–
CC(C(=O)NC1CCCCCC1)n1cc([N+](=O)[O-])cn1 (stereo unspecified),–,–,–,·,–,·
CN(C)CCNc1ncnc2oc(-c3ccccc3)c(-c3ccccc3)c12,–,+,–,·,–,–
Cc1c(CN(C)C)c2c(n1Cc1ccccc1)C(=O)c1ccc(Br)cc1-2,–,–,–,–,–,–
CCOc1ccccc1N1CCN(C(=O)c2c(Cl)cnn2C)CC1,–,–,–,·,–,–
Cc1ccsc1/C=N/NC(=O)c1nnn(-c2nonc2N)c1C(C)C,–,+,–,·,–,–
Cc1ccc(Nc2ccc(C(=O)O)cc2N)cc1,–,?,–,–,–,·
CN1CCN(S(=O)(=O)c2ccc([N+](=O)[O-])cc2)CC1,–,–,–,·,–,·
CCOC(=O)C(NC(=O)c1cccc(Cl)c1)(OCc1ccc(F)cc1)C(F)(F)F (stereo unspecified),–,–,–,–,–,64.1
CN1CCN(c2nc(-c3ccccc3O)nc3ccccc23)CC1,–,–,32.2,·,–,–
SMILES,GSK3B inh,Rce1 inh,STK33 kinase inh,HSV augment,GSK3A inh,Lipid droplet
Cc1ccc(S(=O)(=O)N2CCOCC2)cc1C(=O)NC1CCSc2ccccc21 (stereo unspecified),–,–,–,·,–,–
CCOc1ccccc1-c1cc(C(=O)N/N=C/c2ccc3c(c2)OCO3)c2ccccc2n1,·,·,·,?,·,–
COc1cc([N+](=O)[O-])ccc1NC(=O)CCS(=O)(=O)c1ccc2c(c1)n(C)c(=O)c(=O)n2C,–,–,–,·,–,–
O=C(CN1c2cccc3cccc(c23)S1(=O)=O)Nc1ccc(F)c(F)c1F,·,·,–,·,–,·
O=C(N/N=C/C1C(c2ccccc2)C1(Cl)Cl)c1cccc(Cl)c1 (stereo unspecified),–,–,–,–,–,–
COC(=O)CSc1ccc2nnc(-c3ccc(F)cc3)n2n1,-77.6,–,–,–,60.3,·
N#C/C(=N\Nc1c(Cl)cccc1Cl)C(=O)NN,–,–,–,–,74.9,–
C[n+]1ccccc1COc1ccc(C(C)(C)C)cc1,–,–,–,–,–,–
Nc1nc(NCCOCCO)nc(NC2CCCCC2)c1[N+](=O)[O-],–,–,–,·,52,–
C(=N\Nc1ncnc2nc[nH]c12)/c1cccs1,–,–,–,–,–,–
COc1ccc(C=NNC(=O)c2cc(C)oc2C)cc1O,·,·,–,·,–,·
COc1ccc(C2c3c(ncn(CCN4CCOCC4)c3=N)Oc3ccc4ccccc4c32)cc1 (stereo unspecified),–,+,–,–,–,–
CC(C)[C@H](CO)Nc1nc(Nc2ccc(Cl)c(C(=O)O)c2)c2ncn(C(C)C)c2n1,–,–,–,–,–,–
Cc1cccc(/C=N/NC(=O)c2ccc(Br)cc2)c1,–,+,–,–,–,–
COc1ccc(-c2c(C)oc3c(CN4CCN(C)CC4)c(O)ccc3c2=O)cc1,–,+,–,–,–,–
COC(=O)c1ccccc1NC(=O)CNCCc1ccc(OC)c(OC)c1,–,–,–,·,–,–
COc1ccc(-c2oc3ncnc(NCCCN(C)C)c3c2-c2ccc(OC)cc2)cc1,–,?,38,·,–,–
COCCNC(=O)c1cc2nc(-c3ccc(F)cc3)cc(C(F)(F)F)n2n1,–,–,–,–,–,–
COc1cccc(NC(=O)CN(C)C(=O)c2c(C)noc2C)c1,·,·,–,·,–,·
c1nc(N2CCCC2)c2[nH]cnc2n1,–,–,31,–,–,–
O=C(COc1ccccc1)Nc1cccc(-c2nc3cc4ccccc4cc3[nH]2)c1,–,+,–,–,–,·
O=C(COc1ccccc1)Nc1cccc(-c2nn[nH]n2)c1,–,–,–,·,–,–
CC(=O)c1ccc(OCCCC(=O)OCC(=O)Nc2ccc3[nH]c(=O)[nH]c3c2)cc1,·,·,–,·,–,·
N#C/C(=N\Nc1ccccc1Cl)C(=O)c1ccccc1,–,–,–,·,–,·
Fc1ccc(/C=N/Nc2ncnc3nc[nH]c23)cc1F,–,–,–,·,64.6,–
SMILES,GSK3B inh,Rce1 inh,STK33 kinase inh,HSV augment,GSK3A inh,Lipid droplet
Cc1nn(C)cc1S(=O)(=O)N1CCCCC1C (stereo unspecified),–,–,–,·,–,–
O=C(O/N=C\c1ccc(N2CCCCC2)c([N+](=O)[O-])c1)c1cccc(C(F)(F)F)c1,–,+,–,–,–,–
COc1ccc(/C=N/NC(=O)c2cccc(S(=O)(=O)N3CCCC3)c2)cc1O,·,·,–,·,–,·
O=C(O/N=C\c1ccc(N2CCCCC2)c([N+](=O)[O-])c1)c1cccc(Cl)c1,–,–,–,·,·,·
CN(C)c1nc2sc3c(c2c(=O)n1C)CC(C)(C)OC3,–,–,37.5,–,–,·
N#CCC(=O)N/N=C/c1ccc(Cl)cc1,–,–,–,–,–,–
CCOC(=O)CSc1cc(=O)n(C)c2cc(Cl)ccc12,–,–,–,·,–,·
CC(C)(C)OC(=O)N1CCC(c2cc(=O)n3[nH]cc(C(=O)Nc4ccc(F)c(Cl)c4)c3n2)CC1,–,+,–,–,–,–
Cc1ccc(-c2cc(-c3ccccc3)c(C#N)c(Br)n2)cc1,–,+,–,–,–,–
CC1(C)Oc2ccc3ccc(=O)oc3c2-c2cn[nH]c21,–,–,–,–,68.5,–

# Compound activity as filed in PubChem BioAssay.
